According to ChEMBL document CHEMBL1149594, “Synthesis and HCV inhibitory properties of 9-deaza- and 7,9-dideaza-7-oxa-2'-C-methyladenosine” (Bioorg Med Chem, 2007):

Legend:
[1] = Cytotoxicity against Huh7 cells after 24 hrs by MTS assay; assay type: cell-based, Huh-7; details: human
How it was run: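 Nucleoside cytotoxicity in the replicon-bearing Huh-7 cells, measured by MTS assay after 24 h exposure. Result expressed as CC50.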

[2] = test system: Hepatitis C virus; test: Antiviral activity against HCV genotype 1b in Huh7 cells assessed as inhibition of viral RNA replication after 72 hrs by ribonuclease protection assay; assay type: functional, organism-based, Hepacivirus hominis; details: Huh-7, 72 h
How it was run: (§1)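 Huh-7 (HB-1) cells carrying a subgenomic bicistronic neomycin-resistance replicon from HCV genotype 1b. Compound incubated with cells 24 h or 72 h. Intracellular replicon RNA then quantified by in situ ribonuclease protection. EC50 taken as the mean of at least two separate determinations.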

[3] = test system: Hepatitis C virus; test: Antiviral activity against HCV genotype 1b in Huh7 cells assessed as inhibition of viral RNA replication after 24 hrs by ribonuclease protection assay; assay type: functional, organism-based, Hepacivirus hominis; details: Huh-7, 24 h; how it was run: as §1

Row | SMILES | EC50 [2] [µM] | EC50 [3] [µM] | CC50 at 24 h [1] [µM]
1 | C[C@@]1(O)[C@H](O)[C@@H](CO)O[C@H]1n1cnc2c(N)ncnc21 | 0.2 | 0.25 | > 100
2 | C[C@@]1(O)[C@H](O)[C@@H](CO)O[C@H]1n1ccc2c(N)ncnc21 [BETA-2'-C-METHYL-7-DEAZA-ADENOSINE] | 0.11 | 0.3 | > 100

Further lines, with some results ahead:

Row | EC50 [2] [µM] | EC50 [3] [µM] | SMILES | CC50 at 24 h [1] [µM]
3 | 1.5 | 7.45 | CC(C)[C@H](N)C(=O)O[C@@H]1[C@@H](CO)O[C@@H](n2ccc(N)nc2=O)[C@]1(C)O [VALOPICITABINE] | > 100
4 | 8.1 | 22 | C[C@@]1(O)[C@H](O)[C@@H](CO)O[C@H]1c1coc2c(N)ncnc12 | > 100
5 | 59.7 | > 100 | C[C@@]1(O)[C@H](O)[C@@H](CO)O[C@H]1c1c[nH]c2c(N)ncnc12 | > 100
